Assay results published in ChEMBL document CHEMBL4033612, “The Bibenzyl Canniprene Inhibits the Production of Pro-Inflammatory Eicosanoids and Selectively Accumulates in Some Cannabis sativa Strains” (J Nat Prod, 2017).
Active and inactive are the calls of the source. The rule behind the calls is not given here.

How the values were obtained:
[1] = target: T1, Polyunsaturated fatty acid 5-lipoxygenase (Homo sapiens, UniProt P09917); test: (§1) Inhibition of human recombinant 5-lipoxygenase expressed in Escherichia coli MV1190 pre-incubated for 10 mins before arachidonic acid substrate addition and measured after 10 mins by RP-HPLC method
T1 sequence (P09917 whole entry): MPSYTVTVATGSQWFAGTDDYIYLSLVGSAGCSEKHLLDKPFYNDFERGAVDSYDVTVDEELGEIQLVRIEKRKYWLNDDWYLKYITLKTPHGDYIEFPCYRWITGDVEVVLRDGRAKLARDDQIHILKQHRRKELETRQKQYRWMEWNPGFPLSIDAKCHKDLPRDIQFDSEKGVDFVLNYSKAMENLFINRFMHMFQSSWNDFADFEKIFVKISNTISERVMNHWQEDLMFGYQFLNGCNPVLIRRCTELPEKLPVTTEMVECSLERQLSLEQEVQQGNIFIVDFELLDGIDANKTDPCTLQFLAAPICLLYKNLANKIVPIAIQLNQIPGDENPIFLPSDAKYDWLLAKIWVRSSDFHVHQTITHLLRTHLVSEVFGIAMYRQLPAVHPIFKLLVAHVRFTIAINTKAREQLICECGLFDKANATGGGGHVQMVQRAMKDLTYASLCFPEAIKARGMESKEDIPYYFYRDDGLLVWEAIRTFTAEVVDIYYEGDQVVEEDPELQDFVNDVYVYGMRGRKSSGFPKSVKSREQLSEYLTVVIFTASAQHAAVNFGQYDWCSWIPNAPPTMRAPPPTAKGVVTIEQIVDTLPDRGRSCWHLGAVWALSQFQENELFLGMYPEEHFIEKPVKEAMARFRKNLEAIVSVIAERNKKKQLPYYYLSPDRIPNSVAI
Outline: (§2)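 5-LO expressed at 27 °C in transformed E. coli, lysed, sonicated, spun at 40000g; supernatant partially purified on ATP-agarose and used at once. Enzyme diluted in ice-cold PBS with 1 mM EDTA and 1 mM ATP, preincubated with compound 10 min at 4 °C, warmed 30 s at 37 °C. Reaction started with 2 mM CaCl2 plus 20 μM AA, 10 min at 37 °C, stopped with methanol. Products analysed by RP-HPLC. IC50 by linear interpolation around 50% activity.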

[2] = target: T2, Prostaglandin E synthase (Homo sapiens) (UniProt O14684); test: Inhibition of mPGES-1 in interleukin-1 beta-stimulated human A549 cells microsomal membranes up to 10 uM assessed as reduction in conversion of PGH2 to PGE2 pre-incubated for 15 mins followed by PGH2 substrate addition measured after 1 min by RP-HPLC method; type: cell-based
T2 sequence (whole entry): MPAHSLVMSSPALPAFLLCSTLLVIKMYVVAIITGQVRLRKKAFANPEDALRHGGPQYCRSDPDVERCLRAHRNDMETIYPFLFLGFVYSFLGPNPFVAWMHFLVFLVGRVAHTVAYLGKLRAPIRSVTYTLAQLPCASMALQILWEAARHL
Outline: (§3)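 A549 cells treated with 1 ng/mL IL-1β for 48 h, sonicated, and microsomes isolated at 174000g. Membranes were diluted in 0.1 M potassium phosphate pH 7.4 with 2.5 mM glutathione and given compound or vehicle for 15 min at 4 °C. PGH2 was added and the reaction ran 1 min at 4 °C, then was stopped with FeCl2/citric acid containing 11β-PGE2 internal standard. PGE2 was taken by SPE and measured by RP-HPLC. IC50 by linear interpolation.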

[3] = target: T3, Prostaglandin E synthase (Homo sapiens, UniProt O14684); test: (§4) Inhibition of mPGES-1 in interleukin-1 beta-stimulated human A549 cells microsomal membranes assessed as reduction in conversion of PGH2 to PGE2 pre-incubated for 15 mins followed by PGH2 substrate addition measured after 1 min by RP-HPLC method; type: cell-based; outline: as §3
T3 sequence (O14684 whole entry): T2 sequence (whole entry)

[4] = target: T4, Polyunsaturated fatty acid 5-lipoxygenase (Homo sapiens) (UniProt P09917); test: as §1; outline: as §2
T4 sequence (whole entry): T1 sequence (P09917 whole entry)

[5] = target: T2, Prostaglandin E synthase (Homo sapiens); test: as §4; type: cell-based; outline: as §3
[6] = target: T4, Polyunsaturated fatty acid 5-lipoxygenase (Homo sapiens); test: Inhibition of human recombinant 5-lipoxygenase expressed in Escherichia coli MV1190 up to 10 uM pre-incubated for 10 mins before arachidonic acid substrate addition and measured after 10 mins by RP-HPLC method; outline: as §2

COc1cc(O)c2c(c1)CCC21C=CC(=O)CC1 (stereo not given)
IC50 [1]: 9300 nM | inhibition [2]: inactive

COc1cc(-c2cc(=O)c3c(O)c(C/C=C(\C)CCC=C(C)C)c(O)cc3o2)ccc1O
IC50 [1]: 1300 nM | IC50 [3]: 1800 nM

COc1cc(O)cc(CCc2ccc(OC)c(O)c2CC=C(C)C)c1
inhibition [4]: Dose-dependent effect | IC50 [1]: 400 nM | inhibition [5]: Dose-dependent effect | IC50 [3]: 10000 nM

COc1cc(O)c2c(c1)CCC21CCC(O)CC1 (stereo not given)
inhibition [6]: inactive | inhibition [2]: inactive
